# MC4R ag barr: agonists of human melanocortin 4 receptor (MC4R) beta-arrestin; U2OS MC4R beta-arrestin complementation, luminescence; percent of melanotan II response, DMSO zero; activation, % at 8.9 µM; 0.98% of 360,000 active; AID 540308;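 active means activation above a per-plate cutoff, the mean activation of sample wells on that plate plus 3 SD, cut at about 8% in these data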
# ANO1 activ: activates or potentiates the mouse TMEM16A chloride channel; Q8BHY3; 0.3% of 340,000 active; AID 623877; B-score at 10 µM; HEK293 TMEM16A/YFP-H148Q/I152L, iodide quench fluorescence; active compounds read low;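 active means fluorescence-ratio B-score plate-corrected deviation score at least 3 library SD below zero, with starting fluorescence score within 5 deviations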;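 further: channel opened by trigger with iodide after compound preincubation; score built on the fluorescence ratio of max minus min over baseline; more negative score means more quench and so TMEM16A activation or potentiation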
# Target sequence (Q8BHY3 whole entry, looked up): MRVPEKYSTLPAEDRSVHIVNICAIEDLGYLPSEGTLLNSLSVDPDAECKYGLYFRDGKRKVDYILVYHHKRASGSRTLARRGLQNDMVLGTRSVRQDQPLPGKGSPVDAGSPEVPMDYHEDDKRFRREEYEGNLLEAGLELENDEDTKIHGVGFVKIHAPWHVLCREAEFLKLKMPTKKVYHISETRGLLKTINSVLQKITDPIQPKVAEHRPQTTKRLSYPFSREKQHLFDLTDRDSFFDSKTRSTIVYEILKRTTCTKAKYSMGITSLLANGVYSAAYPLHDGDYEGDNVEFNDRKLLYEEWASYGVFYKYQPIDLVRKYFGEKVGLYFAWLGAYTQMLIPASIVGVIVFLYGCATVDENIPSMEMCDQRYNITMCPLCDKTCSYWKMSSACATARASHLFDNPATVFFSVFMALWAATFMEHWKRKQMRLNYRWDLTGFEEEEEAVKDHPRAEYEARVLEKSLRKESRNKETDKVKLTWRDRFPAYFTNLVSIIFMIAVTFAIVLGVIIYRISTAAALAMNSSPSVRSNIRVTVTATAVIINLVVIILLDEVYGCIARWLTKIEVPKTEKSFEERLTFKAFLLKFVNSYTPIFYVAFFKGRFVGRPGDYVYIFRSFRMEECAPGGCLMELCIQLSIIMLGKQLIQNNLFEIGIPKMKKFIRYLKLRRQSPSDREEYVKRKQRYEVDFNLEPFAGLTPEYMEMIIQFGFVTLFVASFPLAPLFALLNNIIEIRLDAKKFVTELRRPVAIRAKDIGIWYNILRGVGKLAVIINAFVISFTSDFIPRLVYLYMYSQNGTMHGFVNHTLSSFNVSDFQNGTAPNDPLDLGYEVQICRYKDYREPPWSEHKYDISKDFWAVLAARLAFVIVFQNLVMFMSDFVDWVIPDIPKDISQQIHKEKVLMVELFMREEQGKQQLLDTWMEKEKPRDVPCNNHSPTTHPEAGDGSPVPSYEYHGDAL
# ANO1 block: inhibitors of mouse TMEM16A calcium-activated chloride channel; 1.2% of 310,000 active; Q8BHY3; normalized B-score (activity score, 25-100; higher = stronger inhibition) at 10 µM; HEK293 TMEM16A/YFP iodide influx fluorescence, ionomycin;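 active means ratio plate-corrected score three or more library SD toward inhibition, starting fluorescence score within five deviations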;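 further: score derived from kinetic fluorescence span divided by baseline fluorescence per well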
# beta cell repl: MIN6 beta-cell proliferation induction | MIN6 cells proliferation, ATPlite luminescence, 48 h; cells starved in 0.2% serum; 100% = growth in 10% serum | proliferation, % at 10 µM | 0.29% of 330,000 active;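 active means compounds whose signal lies at least 3.5 SD above the mean of all wells on their plate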;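 further: 0% = DMSO-treated cells in low-serum medium and 100% = 10% serum control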
# MC4R antagonist: human MC4R antagonism in cAMP assay. MC4R-expressing cells, MTII-stimulated cAMP, LANCE TR-FRET. inhibition, % at 6.5 µM. 0.48% of 360,000 active. P32245;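 active means inhibition above its plate's cutoff, the mean of tested wells on that plate plus 3 SD, cut at about 29% in these data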;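 further: 0% = Melanotan II alone and 100% = Melanotan II plus saturating MCL0020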
#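 System: U2OS-MC4R stable cell line; Technique: Eu-cAMP/anti-cAMP TR-FRET, emission 671 nm; Repeats: single well per compound; Also added: Melanotan II; Dosing: one concentration, 6.5 µM nominal; Schedule: 30-min compound, 1-h challenge, 1-h detection, room temperature.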
# HTR2A ag: mouse HTR2A agonism via beta-arrestin recruitment; CHO-K1 mHTR2A beta-arrestin complementation, luminescence; percent of 30 µM serotonin response; activation, % at 7.6 µM; 0.66% of 360,000 active;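 active means activation above a run cutoff, the mean activation of all tested compounds plus 3 SD, cut at about 14% in these data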;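 further: 0% = plate median of compound wells and 100% = 30 µM serotonin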
# TMEM16A reconf: TMEM16A (mouse) chloride channel inhibition, re-confirmation. shares compounds with ANO1 block. inhibition, % at 10 µM. 39% of 2,300 active. HEK293 TMEM16A/YFP-H148Q, iodide quench fluorescence; ionomycin added to raise cell calcium;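 active means mean duplicate percent inhibition, scaled so buffer wells are 0 and the reference blocker 100, over three buffer SD above buffer mean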
# TMEM16A Ca cntr: calcium mobilization counter-screen hit for TMEM16A inhibitor series; shares compounds with ANO1 block; TMEM16A/YFP HEK293, Fluo4 calcium mobilization; calcium response (% of ionomycin), % at 10 µM; 2% of 2,300 active; AID 652231;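 active means duplicate-averaged calcium signal over 20% of the ionomycin maximum, relative to buffer baseline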;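 further: each well's signal is peak minus trough fluorescence divided by its pre-addition baseline; 0% = buffer wells and 100% = ionomycin wells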
# Parental YFP cnt: parental YFP-HEK293 iodide quench counter-screen activity | YFP ratio F(max-min)/F0 at 10 µM | 2,300 tested, under 10 active | shares compounds with ANO1 block | ionomycin;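 active means yellow fluorescent protein signal ratio exceeding the buffer control mean by over 5 SD of those controls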;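 further: ratio is mean of duplicate wells from kinetic YFP trace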
# ClC-1 rat inh: selectivity of TMEM16A inhibitors: inhibition of rat ClC-1 chloride channel. shares compounds with ANO1 block. CHO ClC-1-YFP, iodide influx fluorescence quench; iodide control reads 0, buffer control 100. ratio percent, % at 10 µM. 2,300 tested, under 10 active. AID 652236;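 active means duplicate-mean ratio percent above the mean of iodide-only control wells, which defines zero, plus 5 of their SD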;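 further: higher percent means stronger block of ClC-1 iodide influx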
# * hit, by the source's call; i = inactive; . = no result given. Only some compounds are listed: those with a hit (about 3.4% of all), similar ones and a draw of the others.
SMILES,MC4R ag barr,ANO1 activ,ANO1 block,beta cell repl,MC4R antagonist,HTR2A ag,TMEM16A reconf,TMEM16A Ca cntr,Parental YFP cnt,ClC-1 rat inh
OC(COC(c1ccccc1)c1ccccc1)CN1CCN(c2cccc(Cl)c2)CC1 (centres undefined),-0.3,i,25*,-6.5,4.5,-11.0,i,i,-0.896,-9.5
COc1ccc(C(=O)C2CCN(S(=O)(=O)c3ccc4c(c3)OCCO4)CC2)cc1,-0.9,i,100*,-2.7,-3.8,-6.0,22.5%*,i,-0.678,-6.0
O=C(COc1ccccc1)Nc1ccc2c(c1)Cc1cc(NC(=O)COc3ccccc3)ccc1-2,-1.1,i,i,-1.7,-0.1,7.9,.,.,.,.
Cc1ccc(S(=O)(=O)CC(=O)Nc2ncc([N+](=O)[O-])s2)cc1,-0.6,i,25*,0.5,1.0,6.1,38.5%*,i,-0.995,-17.5
CSc1nc(N)nc2c1ncn2CC(=O)N1CCN(Cc2c(C)cc(C)cc2C)CC1,-0.9,.,.,-5.2,6.7,7.7,.,.,.,.
O=C(Nc1nnc(CSCc2ccc(Cl)cc2)s1)c1cccc([N+](=O)[O-])c1,1.0,i,25*,0.0,2.4,8.1,i,i,-1.05,-5.5
Cc1cccc(OCC(=O)NNc2c3ccccc3nc3ccccc23)c1,2.6,i,25*,-2.6,0.2,-0.4,i,i,-1.11,-4.5
COc1ccccc1OCC(=O)NC1CCSc2ccccc21 (centres undefined),-0.2,i,.,-0.3,-0.3,5.6,.,.,.,.
COc1ccc(-n2nc(C(=O)NCC(=O)NC(C)C)c3ccccc3c2=O)cc1Cl,-0.8,i,i,-0.6,-7.2,0.0,.,.,.,.
O=C(Nc1ncc([N+](=O)[O-])s1)c1cccs1,-0.2,i,25*,-2.9,20.6,0.8,24.5%*,i,-1.08,-3.0
Cc1c2cc[n+](CCN3CCCCC3)cc2c(C)c2c1[nH]c1ccc(O)cc12,-1.7,i,.,.,-8.3,-1.2,.,.,.,.
Cc1noc(C(F)(F)F)c1C(=O)NNC(=O)c1ccccc1,-2.0,i,i,-1.3,1.9,-0.6,.,.,.,.
CCCC[C@H]1COCCS(=O)(=O)N1Cc1cccc([N+](=O)[O-])c1,-1.8,i,i,-2.6,2.7,-5.8,.,.,.,.
CCn1nccc1C(=O)Nc1ccc(C(=O)OC(C)C)cc1,-1.6,i,i,-0.8,8.2,-1.0,.,.,.,.
COC(=O)Cc1ccc(OC2(C)CCN(Cc3ccccc3)C2)cc1 (centres undefined),-4.2,.,.,.,4.4,-0.9,.,.,.,.
CCOC(=O)[C@]12CCCC=C1N(Cc1cccc3ccccc13)C(=O)[C@H](CC(=O)N1CCN(C(=O)C3CC3)CC1)C2,.,.,.,.,.,0.3,.,.,.,.
Cc1ccc(SCCNC(=O)/C=C/c2ccc(Cl)cc2)cc1,1.6,i,i,0.0,5.9,1.3,.,.,.,.
CCOC(=O)c1cnc(SCC(=O)Nc2ccc(N3CCOCC3)c(Cl)c2)nc1N,-1.7,i,i,-2.3,13.3,3.9,.,.,.,.
Cc1c(S(=O)(=O)Nc2cccc3ccccc23)c(=O)n(C)c(=O)n1C,-2.3,i,i,1.3,-0.9,-1.1,.,.,.,.
COc1ccc(-c2ccc3nncn3c2)cn1,-2.4,.,.,.,16.4,2.2,.,.,.,.
Cc1cc(CSc2ccccc2)ccc1NC(=O)c1ccc(C)c([N+](=O)[O-])c1,6.2,i,i,-2.4,-10.0,-1.1,.,.,.,.
CC(C)c1ccc(OCc2ccc(C(=O)N3CCCC3)o2)cc1,3.1,i,25*,0.0,5.3,-0.1,53.0%*,i,-1.09,-15.0
O=C(COc1ccc(Nc2ccccc2)cc1)Nc1ccncc1,-1.1,i,100*,-7.8,-4.9,-2.5,18.5%*,i,-0.931,-15.0
Cc1ccc(Cl)cc1N1CCN(C(=O)c2cc3c(=O)[nH]c4ccccc4c3n2C)CC1,4.1,i,25*,0.0,11.2,1.1,37.5%*,i,-0.975,-31.5
CCOC(=O)c1c(NC(=O)CSc2nnc(Cc3ccccc3)o2)sc(C)c1C,-1.3,i,100*,-3.6,8.1,-3.0,i,i,-1.2,-0.5
SMILES,MC4R ag barr,ANO1 activ,ANO1 block,beta cell repl,MC4R antagonist,HTR2A ag,TMEM16A reconf,TMEM16A Ca cntr,Parental YFP cnt,ClC-1 rat inh
COc1ccc(Cl)cc1CN1CCN(c2nc(C)cc(C)c2C#N)CC1,2.0,i,i,0.0,-6.0,-3.4,.,.,.,.
c1ccc2c(c1)oc1c(Nc3ccc4c(c3)OCCO4)ncnc12,-0.6,i,25*,-2.9,10.7,3.5,i,i,-0.922,3.0
COc1ccc(-c2cc(C(=O)Nc3ccccc3SC)no2)cc1,0.4,i,i,-2.3,0.5,-5.7,.,.,.,.
CC(CNC(=O)CC[C@H]1O[C@@H](n2cnc3c(NC(=O)c4ccccc4)ncnc32)[C@H](O)[C@@H]1O)c1ccccc1 (some centres undefined),.,.,.,.,.,8.7,.,.,.,.
CN(C)c1cccc(C(=O)OCCCC(=O)c2ccc(F)cc2)c1,0.3,i,.,-4.1,-1.6,-6.8,.,.,.,.
CCOC(=O)c1ccc(NC(=O)c2cc(S(=O)(=O)N3CCOCC3)ccc2O)cc1,1.3,i,25*,-0.1,9.5,7.8,37.0%*,i,-0.865,-16.5
O=C(CSc1nc2ccc([N+](=O)[O-])cc2[nH]1)NC1CCCCC1,-1.0,i,25*,-0.7,2.9,-2.6,i,i,-0.979,-8.0
CN1/C(=C\C(=O)CN2C(=O)NC3(CCCCCC3)C2=O)C(C)(C)c2ccccc21,-2.2,i,i,-3.7,-4.0,-1.8,i,i,-0.658,8.5
CC(OC(=O)Nc1ccccc1)C(=O)OC1CCCCC1 (centres undefined),1.7,i,.,.,-0.8,5.2,.,.,.,.
O=C(NCC(=O)N(c1cccnc1)C(C(=O)NC1CCCC1)c1ccccc1)c1ccco1 (centres undefined),-1.2,i,i,-0.1,1.2,-0.2,.,.,.,.
CCOC(=O)CN(C(=O)c1snc(C(N)=O)c1N)C(C(=O)NC1CCCCC1)c1ccc(F)cc1 (centres undefined),-1.5,i,i,-2.4,5.3,1.4,.,.,.,.
Cc1cccc(NC(=O)c2nc[nH]c2C(=O)NCCCNC(=O)c2[nH]cnc2C(=O)Nc2cccc(C)c2)c1,-0.9,i,.,-6.0,3.2,-0.7,.,.,.,.
